Experimental data as given in ChEMBL document CHEMBL3632546 (Eur J Med Chem, 2015).
The source made the active and inactive calls. The calls are words filed in the database; no cut-off is given here.

The compounds below were run against Cathepsin D (Homo sapiens) (UniProt P07339) (assay: Inhibition of human recombinant cathepsin D preincubated for 30 mins followed by substrate addition measured after 15 mins by fluorescence analysis).
Cathepsin D (Homo sapiens), sequence (P07339 65-162 limits assumed): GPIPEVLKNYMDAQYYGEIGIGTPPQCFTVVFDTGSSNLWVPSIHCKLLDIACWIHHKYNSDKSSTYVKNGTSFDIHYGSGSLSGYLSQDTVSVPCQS
Cathepsin D (Homo sapiens), sequence (P07339 169-412 limits assumed): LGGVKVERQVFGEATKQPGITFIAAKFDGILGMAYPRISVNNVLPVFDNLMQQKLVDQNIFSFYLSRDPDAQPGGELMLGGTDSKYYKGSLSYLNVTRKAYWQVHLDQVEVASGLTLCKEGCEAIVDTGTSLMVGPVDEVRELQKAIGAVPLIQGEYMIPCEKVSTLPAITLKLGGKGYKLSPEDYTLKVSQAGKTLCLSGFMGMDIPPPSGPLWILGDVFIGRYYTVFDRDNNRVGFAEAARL

| SMILES | inhibition |
| --- | --- |
| COCCCOc1cc(C[C@@H](C[C@H](N)[C@@H](O)C[C@H](C(=O)NCC(C)(C)Cn2cc(CCO)nn2)C(C)C)C(C)C)ccc1OC.Cl | inactive |

Each compound was assayed against T1, Cathepsin E (Homo sapiens) (UniProt P14091) (assay: Inhibition of human recombinant cathepsin E preincubated for 30 mins followed by substrate addition measured after 15 mins by fluorescence analysis).
T1 sequence (whole entry): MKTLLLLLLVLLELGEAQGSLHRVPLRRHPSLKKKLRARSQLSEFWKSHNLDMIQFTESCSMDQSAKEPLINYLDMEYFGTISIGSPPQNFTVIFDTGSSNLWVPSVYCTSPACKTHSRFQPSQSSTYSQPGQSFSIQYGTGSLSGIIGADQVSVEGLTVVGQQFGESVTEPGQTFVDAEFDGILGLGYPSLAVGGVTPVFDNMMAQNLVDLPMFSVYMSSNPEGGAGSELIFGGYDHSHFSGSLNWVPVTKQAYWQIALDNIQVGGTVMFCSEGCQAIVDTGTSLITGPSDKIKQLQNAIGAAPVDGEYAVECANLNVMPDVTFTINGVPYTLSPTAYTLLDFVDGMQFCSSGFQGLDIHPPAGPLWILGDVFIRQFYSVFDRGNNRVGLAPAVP

| SMILES | inhibition |
| --- | --- |
| COCCCOc1cc(C[C@@H](C[C@H](N)[C@@H](O)C[C@H](C(=O)NCC(C)(C)Cn2cc(CCO)nn2)C(C)C)C(C)C)ccc1OC.Cl | inactive |

What follows are compounds tested against T2, Renin (Homo sapiens, UniProt P00797) (assay: Inhibition of human recombinant renin preincubated for 30 mins followed by substrate addition measured after 15 mins by fluorescence analysis).
T2 sequence (P00797 whole entry): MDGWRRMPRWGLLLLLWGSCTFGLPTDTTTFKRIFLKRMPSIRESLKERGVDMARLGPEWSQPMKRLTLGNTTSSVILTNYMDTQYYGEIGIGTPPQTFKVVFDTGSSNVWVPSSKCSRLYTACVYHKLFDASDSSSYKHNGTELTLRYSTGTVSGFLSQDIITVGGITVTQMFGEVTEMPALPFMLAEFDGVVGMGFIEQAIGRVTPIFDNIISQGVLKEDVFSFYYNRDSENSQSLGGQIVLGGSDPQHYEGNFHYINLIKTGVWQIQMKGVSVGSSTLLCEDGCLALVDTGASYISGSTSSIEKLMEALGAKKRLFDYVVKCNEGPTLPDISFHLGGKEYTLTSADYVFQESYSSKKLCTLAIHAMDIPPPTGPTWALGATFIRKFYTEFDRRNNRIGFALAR
Outline: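 Fluorogenic renin kit (Ex/Em 490/520 nm). Reaction started with pre-warmed renin substrate (20 µM solution) and run 15 min at 37 °C. RFU read with substrate-only wells as background. Vehicle, buffer and peptide inhibitor (10 µM solution) controls included.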

| SMILES | IC50 [nM] |
| --- | --- |
| COCCCOc1cc(C[C@@H](C[C@H](N)[C@@H](O)C[C@H](C(=O)NCC(C)(C)Cc2cccnc2)C(C)C)C(C)C)ccc1OC | 2.2 |
| COCCCOc1cc(C[C@@H](C[C@H](N)[C@@H](O)C[C@H](C(=O)NCC(C)(C)Cn2cc(C3CC3)nn2)C(C)C)C(C)C)ccc1OC | 1.6 |
| COCCCOc1cc(C[C@@H](C[C@H](N)[C@@H](O)C[C@H](C(=O)NCCc2ccc3c(c2)OCO3)C(C)C)C(C)C)ccc1OC | 11 |
| COCCCOc1cc(C[C@@H](C[C@H](N)[C@@H](O)C[C@H](C(=O)NCC(C)(C)Cc2cccc(OC)c2)C(C)C)C(C)C)ccc1OC | 12.3 |
| COCCCOc1cc(C[C@@H](C[C@H](N)[C@@H](O)C[C@H](C(=O)NCC(C)(C)Cn2cc(C3(O)CCCC3)nn2)C(C)C)C(C)C)ccc1OC | 5.2 |
| COCCCOc1cc(C[C@@H](C[C@H](N)[C@@H](O)C[C@H](C(=O)NCC(C)(C)Cc2ccc(OC)cc2)C(C)C)C(C)C)ccc1OC | 10.2 |
| COCCCOc1cc(C[C@@H](C[C@H](N)[C@@H](O)C[C@H](C(=O)N[C@@H](C)c2ccc(Cl)cc2)C(C)C)C(C)C)ccc1OC | 15.2 |
| COCCCOc1cc(C[C@@H](C[C@H](N)[C@@H](O)C[C@H](C(=O)N[C@@H](C)c2ccc(Br)cc2)C(C)C)C(C)C)ccc1OC | 20.9 |
| COCCCOc1cc(C[C@@H](C[C@H](N)[C@@H](O)C[C@H](C(=O)NCC(C)(C)Cc2ccccc2F)C(C)C)C(C)C)ccc1OC | 9.2 |
| COCCCOc1cc(C[C@@H](C[C@H](N)[C@@H](O)C[C@H](C(=O)NCC(C)(C)Cn2cc(C(C)(C)C)nn2)C(C)C)C(C)C)ccc1OC | 7 |
| COCCCOc1cc(C[C@@H](C[C@H](N)[C@@H](O)C[C@H](C(=O)NCC(C)(C)Cn2cc(CN3CCOCC3)nn2)C(C)C)C(C)C)ccc1OC | 1.1 |
| COCCCOc1cc(C[C@@H](C[C@H](N)[C@@H](O)C[C@H](C(=O)NCC(C)(C)Cc2cccc(F)c2)C(C)C)C(C)C)ccc1OC | 9.8 |
| COCCCOc1cc(C[C@@H](C[C@H](N)[C@@H](O)C[C@H](C(=O)NCC(C)(C)Cn2cc(CN3CCCCC3)nn2)C(C)C)C(C)C)ccc1OC | 1 |
| COCCCOc1cc(C[C@@H](C[C@H](N)[C@@H](O)C[C@H](C(=O)NCC(C)(C)CC2CCCCC2)C(C)C)C(C)C)ccc1OC | 15.5 |
| CCCCc1cn(CC(C)(C)CNC(=O)[C@@H](C[C@H](O)[C@@H](N)C[C@H](Cc2ccc(OC)c(OCCCOC)c2)C(C)C)C(C)C)nn1 | 5.8 |
| COCCCOc1cc(C[C@@H](C[C@H](N)[C@@H](O)C[C@H](C(=O)N[C@H](C)c2ccc(Cl)cc2)C(C)C)C(C)C)ccc1OC | 30 |
| COCCCOc1cc(C[C@@H](C[C@H](N)[C@@H](O)C[C@H](C(=O)NCCc2ccccn2)C(C)C)C(C)C)ccc1OC | 2.6 |
| COCCCOc1cc(C[C@@H](C[C@H](N)[C@@H](O)C[C@H](C(=O)NCC(C)(C)CCOc2ccccc2)C(C)C)C(C)C)ccc1OC | 8.5 |
| COCCCOc1cc(C[C@@H](C[C@H](N)[C@@H](O)C[C@H](C(=O)NCC(C)(C)Cn2cc(CN(C)C)nn2)C(C)C)C(C)C)ccc1OC | 1.9 |
| COCCCOc1cc(C[C@@H](C[C@H](N)[C@@H](O)C[C@H](C(=O)NCC(C)(C)Cn2cc(CO)nn2)C(C)C)C(C)C)ccc1OC | 0.9 |

| SMILES | IC50 [nM] |
| --- | --- |
| COCCCOc1cc(C[C@@H](C[C@H](N)[C@@H](O)C[C@H](C(=O)NCC(C)(C)Cc2cc(F)ccc2F)C(C)C)C(C)C)ccc1OC | 12.4 |
| COCCCOc1cc(C[C@@H](C[C@H](N)[C@@H](O)C[C@H](C(=O)NCC(C)(C)Cn2cc(-c3ccccc3)nn2)C(C)C)C(C)C)ccc1OC | 5 |
| COCCCOc1cc(C[C@@H](C[C@H](N)[C@@H](O)C[C@H](C(=O)NCC(C)(C)Cc2ccc3ccccc3c2)C(C)C)C(C)C)ccc1OC | 11.2 |
| COCCCOc1cc(C[C@@H](C[C@H](N)[C@@H](O)C[C@H](C(=O)NCC(C)(C)Cc2ccncc2)C(C)C)C(C)C)ccc1OC | 1.5 |
| COCCCOc1cc(C[C@@H](C[C@H](N)[C@@H](O)C[C@H](C(=O)NCC(C)(C)Cc2ccccc2)C(C)C)C(C)C)ccc1OC | 34 |
| COCCCOc1cc(C[C@@H](C[C@H](N)[C@@H](O)C[C@H](C(=O)NCCc2ccccc2Cl)C(C)C)C(C)C)ccc1OC | 27.7 |
| COCCCOc1cc(C[C@@H](C[C@H](N)[C@@H](O)C[C@H](C(=O)N[C@H](C)c2ccc(Br)cc2)C(C)C)C(C)C)ccc1OC | 33.7 |
| COCCCOc1cc(C[C@@H](C[C@H](N)[C@@H](O)C[C@H](C(=O)NCC(C)(C)Cn2cc(C(C)O)nn2)C(C)C)C(C)C)ccc1OC (stereo partly drawn) | 1.1 |
| COCCCOc1cc(C[C@@H](C[C@H](N)[C@@H](O)C[C@H](C(=O)NCC(C)(C)CCN2CCOCC2)C(C)C)C(C)C)ccc1OC | 1.8 |
| COCCCOc1cc(C[C@@H](C[C@H](N)[C@@H](O)C[C@H](C(=O)NCC(C)(C)Cn2cc(CN(C(C)C)C(C)C)nn2)C(C)C)C(C)C)ccc1OC | 2.7 |
| CCN(CC)Cc1cn(CC(C)(C)CNC(=O)[C@@H](C[C@H](O)[C@@H](N)C[C@H](Cc2ccc(OC)c(OCCCOC)c2)C(C)C)C(C)C)nn1 | 2.1 |
| CCCCCCc1cn(CC(C)(C)CNC(=O)[C@@H](C[C@H](O)[C@@H](N)C[C@H](Cc2ccc(OC)c(OCCCOC)c2)C(C)C)C(C)C)nn1 | 17.1 |
| COCCCOc1cc(C[C@@H](C[C@H](N)[C@@H](O)C[C@H](C(=O)NCCc2cccc(OC)c2)C(C)C)C(C)C)ccc1OC | 7.2 |
| COCCCOc1cc(C[C@@H](C[C@H](N)[C@@H](O)C[C@H](C(=O)NCC(C)(C)Cn2cc(-c3ccccn3)nn2)C(C)C)C(C)C)ccc1OC | 1.5 |
| COCCCOc1cc(C[C@@H](C[C@H](N)[C@@H](O)C[C@H](C(=O)NCC(C)(C)Cc2c(F)cccc2F)C(C)C)C(C)C)ccc1OC | 16.1 |
| COCCCOc1cc(C[C@@H](C[C@H](N)[C@@H](O)C[C@H](C(=O)NCC(C)(C)Cn2cc(CCO)nn2)C(C)C)C(C)C)ccc1OC.Cl | 0.7 |
| COCCCOc1cc(C[C@@H](C[C@H](N)[C@@H](O)C[C@H](C(=O)NCC(C)(C)Cn2ccnn2)C(C)C)C(C)C)ccc1OC | 2 |
| COCCCOc1cc(C[C@@H](C[C@H](N)[C@@H](O)C[C@H](C(=O)NCC(C)(C)Cn2cc(-c3ccc(C)cc3)nn2)C(C)C)C(C)C)ccc1OC | 13.1 |
| COCCCOc1cc(C[C@@H](C[C@H](N)[C@@H](O)C[C@H](C(=O)NCC(C)(C)Cc2cccc(Cl)c2)C(C)C)C(C)C)ccc1OC | 9.8 |
| COCCCOc1cc(C[C@@H](C[C@H](N)[C@@H](O)C[C@H](C(=O)NCC(C)(C)Cc2ccc(OC(F)(F)F)cc2)C(C)C)C(C)C)ccc1OC | 13.4 |

Each compound was assayed on Mus musculus (assay: Antihypersensitive activity in po dosed double transgenic hypertensive mouse harboring human angiotensinogen and human renin genes assessed as maximum reduction of mean arterial blood pressure monitored 24 hrs post dose).
Format: functional

| SMILES | Activity [mmHg] |
| --- | --- |
| COCCCOc1cc(C[C@@H](C[C@H](N)[C@@H](O)C[C@H](C(=O)NCC(C)(C)Cn2cc(CCO)nn2)C(C)C)C(C)C)ccc1OC.Cl | 40 |

Each compound was assayed on Mus musculus (assay: Antihypersensitive activity in po dosed double transgenic hypertensive mouse harboring human angiotensinogen and human renin genes assessed as time duration for sustained reduction of mean arterial blood pressure monitored 24 hrs post dose).
Format: functional

| SMILES | Time [h] |
| --- | --- |
| COCCCOc1cc(C[C@@H](C[C@H](N)[C@@H](O)C[C@H](C(=O)NCC(C)(C)Cn2cc(CCO)nn2)C(C)C)C(C)C)ccc1OC.Cl | 14 |

The compounds below were run on Mus musculus (assay: Antihypersensitive activity in double transgenic hypertensive mouse harboring human angiotensinogen and human renin genes assessed as reduction of mean arterial blood pressure at 17 to 34 umol/kg, po monitored 24 hrs post dose).
Format: functional, organism-based

| SMILES | Activity |
| --- | --- |
| COCCCOc1cc(C[C@@H](C[C@H](N)[C@@H](O)C[C@H](C(=O)NCC(C)(C)Cn2cc(CCO)nn2)C(C)C)C(C)C)ccc1OC.Cl | Active |

These compounds were tested on Mus musculus (assay: Antihypersensitive activity in po dosed double transgenic hypertensive mouse harboring human angiotensinogen and human renin genes assessed as reduction of mean arterial blood pressure monitored 24 hrs post dose).
Format: functional, organism-based

| SMILES | Activity |
| --- | --- |
| COCCCOc1cc(C[C@@H](C[C@H](N)[C@@H](O)C[C@H](C(=O)NCC(C)(C)Cn2cc(CCO)nn2)C(C)C)C(C)C)ccc1OC.Cl | Dose-dependent effect |

Each compound was assayed on Mus musculus (assay: Antihypersensitive activity in double transgenic hypertensive mouse harboring human angiotensinogen and human renin genes assessed as reduction of mean arterial blood pressure at 8.5 umol/kg, po monitored 24 hrs post dose).
Format: functional, organism-based

| SMILES | Activity |
| --- | --- |
| COCCCOc1cc(C[C@@H](C[C@H](N)[C@@H](O)C[C@H](C(=O)NCC(C)(C)C(N)=O)C(C)C)C(C)C)ccc1OC | Active |
| COCCCOc1cc(C[C@@H](C[C@H](N)[C@@H](O)C[C@H](C(=O)NCC(C)(C)Cn2cc(CCO)nn2)C(C)C)C(C)C)ccc1OC.Cl | Active |
